Consider 50 compounds from PubChem BioAssay AID804 (SRMLSC, 2007).

The whole screen tested about 140,000 compounds, of which about 710 (0.51%) were called active. The full list was thinned out, with actives kept by preference. A number with no mark means an inactive call.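 How the source made its calls: active means inhibition above a set limit, 3 SD over the mean compound inhibition (cut at about 44% in these data); inactive means the rest.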

The assay is described as follows: BB579 yeast growth reduction, restrictive medium – S. cerevisiae, yeast lifespan-shortening project, primary screen (AID 804). Particulars: OD615, 48 h, at 10 µM, active compounds read high. Summed up:
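Detection: OD615 turbidity measurement; Material: Saccharomyces cerevisiae DeaD strain BB579, replicative lifespan model yeast; Timing: 48 h exposure, 30 °C; Doses: single 10 µM dose; Medium: CSMM-D restrictive synthetic medium containing dextrose (glucose); Controls: amphotericin B at 10 µg/mL as positive control.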
As for `Cc1ccc(-c2nn(C(C)(C)C)c3ncnc(N)c23)cc1`, the inhibition is 81.2% (active).

Consider `CCOC(=O)c1sc(NC(=O)COc2ncnc3ccccc23)c(C(=O)OCC)c1C`, for which the inhibition is -43.9%.

Turning to `O=c1c(Cl)c(NCc2ccc(F)cc2Cl)cnn1C12CC3CC(CC(C3)C1)C2`, the inhibition was -27.1%.

In the case of `COc1cccc(/C=N/Nc2ncc(C(F)(F)F)cc2Cl)c1O`, the inhibition is 64.1% (active).

For the compound `CC(C)(C)C1C/C(=C/c2ccco2)C(=O)/C(=C/c2ccco2)C1` (stereo not given), the inhibition was -19.6%.

Consider `CCCc1ccc(OCC(=O)NNC(=S)NC(=O)c2ccco2)cc1`, for which the inhibition was 98.5% (active).

In the case of `COc1cccc(/C=N\NC(=O)C2=NNC(=O)C2C)c1O` (stereo not given), the inhibition is 1.19%.

Take `O=C(c1cccc(C(=O)N2CCN(c3ccc(F)cc3)CC2)c1)N1CCN(c2ccc(F)cc2)CC1`: the inhibition is -61.4%.

As for `Cc1ccc(C(=O)OCc2nc(N)nc(Nc3ccccc3C)n2)cc1`, the inhibition is -34.8%.

Turning to `CC1CCN(c2ccc(C(=O)Nc3nnc(C4CC4)s3)cc2[N+](=O)[O-])CC1`, the inhibition is -33%.

With `O=C(CNCc1ccc(F)cc1)Nc1ccccc1-c1ccccc1`, the inhibition was -20.9%.

With `S=C1SCN(CCN2CCOCC2)CN1Cc1ccccc1`, the inhibition was 39.7%.

In the case of `O=C(Nc1cccc(F)c1)c1coc(=O)c(Br)c1`, the inhibition is -16.6%.

With `Oc1ccc(Br)cc1C=Nc1ccc2[nH]ncc2c1`, the inhibition is -67.6%.

Consider `COc1ccc2nc(SCc3ccccc3)nc(C)c2c1`, for which the inhibition is -34.5%.

On to `CN1c2ccccc2-c2nc3ccccc3n2C1c1ccco1` (stereo not given), for which the inhibition was -46.1%.

As for `COc1cccc(NC(=S)NC(=O)c2c(Cl)c(C)nn2C)c1`, the inhibition is -62.5%.

In the case of `C=C1c2cc(CC)ccc2NC(=O)N1c1ccc(C)cc1`, the inhibition was 23.4%.

With `O=C(COC(=O)CSc1nnc(-c2ccc(Cl)cc2)o1)Nc1cc(Cl)cc(Cl)c1`, the inhibition is -26.3%.

For the compound `CCOC(=O)c1nn(-c2ccccc2F)c2nc(Nc3ccccc3)cc(=O)n12`, the inhibition is -45.6%.

Regarding `Cc1cc2oc(C(=O)Nc3c(C)n(C)n(-c4ccccc4)c3=O)c(C)c2cc1Cl`, the inhibition is -44%.

Take `CCOC(=O)c1ccccc1C(=O)N1CCOCCOCCOCC1`: the inhibition was -13.3%.

`COCC(C)n1c(C)cc(C(=O)CSc2cc(C)c3ccccc3n2)c1C` (stereo not given): the inhibition is -56.2%.

In the case of `COC(=O)Cc1ccc(NC(=S)NCc2ccc(Cl)cc2)cc1`, the inhibition was -19.1%.

In the case of `O=c1[nH]n(-c2cccc(Cl)c2)c2ncccc12`, the inhibition was -63.7%.

Regarding `N#C/C(=C/c1cccc([N+](=O)[O-])c1)c1nnc2n1CCCCC2`, the inhibition was -18.8%.

Take `Cc1nn(Cc2ccccc2)c(C)c1C(=O)NCCN1C(=O)S/C(=C\c2ccc(F)cc2)C1=O`: the inhibition is -32.9%.

Regarding `COc1ccc(CN2CN(C(C)C)CSC2=S)cc1`, the inhibition is 68.5% (active).

For `Cc1cc(Cl)ccc1NC(=S)N1CCC(C(N)=O)(N2CCCCC2)CC1`, the inhibition was 1.37%.

Consider `Cc1ccc(NC(=O)COC(=O)CCc2nc3ccccc3n2-c2ccccc2)c(C)c1`, for which the inhibition was -45.6%.

Regarding `CNC(=O)c1cc2c(ccc3ccccc32)oc1=N`, the inhibition was 87% (active).

In the case of `CC(Sc1nnc2c(n1)C1CCC2(C)C1(C)C)C(=O)Nc1ccccc1` (stereo not given), the inhibition was -23.4%.

With `Cc1cccc(NC(=O)Cn2c(=O)n(Cc3ccccc3)c(=O)c3c(C)c(C)sc32)c1`, the inhibition was -27.1%.

For the compound `Cc1c(Cl)cccc1NC(=O)Nc1ccc(C(=O)N2CCCC2)cc1`, the inhibition was -7.32%.

Consider `COc1ccc(-c2[nH]ncc2/C=N/NC(=O)c2cc(Br)ccc2O)c(OC)c1`, for which the inhibition is -15.9%.

For the compound `O=S(=O)(NCCc1ccncc1)c1ccccc1`, the inhibition is -4.48%.

Consider `Cc1cccc(OCC(=O)NC(=S)Nc2ccccc2N2CCOCC2)c1`, for which the inhibition was -49.4%.

Take `CCOC(=O)c1cnc(-n2nc(C)cc2C)nc1NNc1cc(C)nc(-c2ccccc2)n1`: the inhibition was 63.6% (active).

As for `NC(=O)C[C@@H]1NC(=O)CNC(=O)c2cc([N+](=O)[O-])cc(I)c2NCCC(C(N)=O)NC1=O` (stereo not given in full), the inhibition was 1.08%.

In the case of `O=C(NC1CCCC1)C(NS(=O)(=O)c1ccc(Br)s1)c1ccccc1` (stereo not given), the inhibition was -26.3%.

In the case of `NC(N)=N/N=C/c1ccc(OCc2ccc(Cl)cc2Cl)cc1`, the inhibition was 99.3% (active).

Consider `O=C(CCc1nc2ccccc2c(=O)[nH]1)OCC(=O)c1cccc(Cl)c1`, for which the inhibition is -13.4%.

For `Cc1ccc(N2C(=O)C(NC(=O)c3c(F)cccc3F)(C(F)(F)F)C3=C2CC(C)(C)CC3=O)cc1` (stereo not given), the inhibition is -1.52%.

For `Cc1ccc(OCC(=O)Nc2ccccc2Sc2ccc(Cl)cc2)c([N+](=O)[O-])n1`, the inhibition was -29.5%.

Regarding `Cc1ccc(-c2nn(-c3ccccc3)cc2C(=O)Nc2cccc(S(=O)(=O)N3CCOCC3)c2)cc1`, the inhibition is -29%.

For the compound `O=C(C1CCCO1)N1CCN(C(=S)Nc2cccc(Cl)c2)CC1` (stereo not given), the inhibition was -3.25%.

For the compound `O=C(CC(O)(C(F)(F)F)C(F)(F)F)Nc1ccc(Cl)c(Cl)c1`, the inhibition is 80.1% (active).

Consider `C/C(CC(=O)Nc1ccc(Cl)cc1)=N\NC(=O)C(=O)NCCO`, for which the inhibition was -6.42%.

As for `CCc1cc(C(N)=O)c(NC(=O)c2ccc(OC)cc2)s1`, the inhibition was 13.8%.

As to `Cc1cccc(OP(=O)(Nc2c(C)n(C)n(-c3ccccc3)c2=O)Oc2cccc(C)c2)c1`, the inhibition is -0.66%.
